Calls of active or inactive are those of the source.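 Rule for the calls: active = relative luminescence ratio of 1.25 or more at any tested dose; inactive = ratio below 1.25 at every tested dose.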

The assay is described as follows: StAR promoter luciferase reporter activators, dose response, counter-screen for DAX1 inhibitor project, cell-based, luminescence, HEK293, powder samples, assay provider (AID 624307). As to conditions: HEK293 StAR promoter luciferase reporter (DAX-1/SF-1); series mostly up to 100 µM. In short, it runs like this: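 Signal: Luciferase luminescence from StAR promoter reporter | Assay system: HEK293 transfectants with DAX-1, SF-1 and StAR-luciferase reporter | Dosing: 100 µM single dose plus three-point 1:2 series from 50 µM | Repeats: Three replicates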
A general note: Reporter assays use an easily measured gene product as a stand-in for the process of interest.
With `O=C(Nc1ccc2c(c1)OCO2)c1cccs1`, the molecule was called inactive.
As for `O=C(Nc1ccc2c(c1)OCO2)c1ccc(C2SCC(=O)N2Cc2ccco2)cc1` (centres undefined), the outcome was inactive.
For the molecule `O=C(Cc1cccs1)Nc1ccc2c(c1)OCO2`, the call was inactive.
Under `Cn1c(=O)n(C)c2cc(C(=O)Nc3ccc4c(c3)OCCO4)ccc21` stands “inactive”; under `CSc1ccccc1C(=O)Nc1ccc2c(c1)OCCO2`, “inactive”; under `Cc1cc(C(=O)Nc2ccc3c(c2)OCO3)cs1`, “inactive”.
Under `COc1ccc(OC)c(C(C)NC(=O)c2cccc3ccccc23)c1` (centres undefined) stands “inactive”; under `CN(C)c1cccc(C(=O)Nc2ccc3c(c2)OCCO3)c1`, “inactive”; under `COc1ccc(OC)c(C(C)NC(=O)c2ccccc2F)c1` (centres undefined), “inactive”.
To `Cc1occc1C(=O)Nc1ccc2c(c1)OCO2` belongs “inactive”; to `COc1ccc(OC)c(C(C)NC(=O)c2ccc(C)cc2)c1` (centres undefined), “inactive”.
Consider `COc1cccc(C(=O)Nc2ccc3c(c2)OCO3)c1`, for which the call was inactive.
Under `COc1ccc(OC)c(C(C)NC(=O)c2ccccc2)c1` (centres undefined) stands “inactive”; under `COc1cccc(C(=O)Nc2ccc3c(c2)OCCO3)c1`, “inactive”; under `O=C(Nc1ccc2c(c1)OCO2)c1ccc2ccccc2c1`, “inactive”.
For `CSc1ccccc1C(=O)Nc1ccc2c(c1)OCO2`, the call was inactive.
As to `O=C(Nc1ccc2c(c1)OCO2)c1ccc(C2SCC(=O)N2Cc2ccccc2)cc1` (centres undefined), the call was inactive.
To `COc1ccc(OC)c(C(C)NC(=O)c2ccc(F)cc2)c1` (centres undefined) belongs “inactive”; to `COc1ccc(OC)c(C(C)NC(=O)c2ccc(Cl)cc2)c1` (centres undefined), “inactive”; to `COc1ccc(OC)c(C(C)NC(=O)c2c(F)cccc2Cl)c1` (centres undefined), “inactive”.
Under `COc1cccc(C(=O)NC(C)c2cc(OC)ccc2OC)c1` (centres undefined) stands “inactive”; under `COc1ccc(OC)c(C(C)NC(=O)c2cccc(C)c2)c1` (centres undefined), “inactive”.
To `O=C(Nc1ccc2c(c1)OCCO2)c1ccc2ccccc2c1` belongs “inactive”; to `COc1ccc(OC)c(C(C)NC(=O)c2ccccc2Cl)c1` (centres undefined), “inactive”; to `COc1ccc(OC)c(C(C)NC(=O)c2ccc3c(c2)OCCO3)c1` (centres undefined), “inactive”.
On to `COc1ccc(OC)c(C(C)NC(=O)c2ccc(C(C)(C)C)cc2)c1` (centres undefined), for which the molecule was classed as inactive.
To `COc1ccc(OC)c(C(C)NC(=O)c2cccc(F)c2)c1` (centres undefined) belongs “inactive”.
As for `COc1ccc(OC)c(C(C)NC(=O)c2ccccc2C)c1` (centres undefined), the result was inactive.
To `Cn1c(=O)n(C)c2cc(C(=O)Nc3ccc4c(c3)OCO4)ccc21` belongs “inactive”.

Source of the values: PubChem BioAssay AID624307 (The Scripps Research Institute Molecular Screening Center, 2012).
